Values belong to the molecule of their own block, whether it stands above or below them.
Experiments:
[1] = species: Oryctolagus cuniculus; test: Concentration required to reduced U-46619-induced contraction of the rabbit aorta by 50%.(values in parentheses are 95% confidence limits); assay type: functional
[2] = species: Cavia porcellus; test: Compound was evaluated for inhibition of specific binding of [3H]U-46619 to guinea pig platelet membrane.; assay type: functional
In short: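 Guinea pig blood was drawn by cardiac puncture into 0.315% citrate plus 1 mM aspirin (final). PRP platelets were washed in 25 mM Tris-HCl/5 mM MgCl2 pH 7.4, sonicated, and the 100000 g pellet used at 1 mg/mL protein. Membranes were incubated with 4 nM [3H]U-46619 and drug at 25 °C for 30 min, then filtered and counted. The IC50 is for specific binding, with 2–6 replicates per dose.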

[3] = species: Homo sapiens; test: Concentration required to reduced U-46619-induced aggregation of human platelet by 50%.(values in parentheses are 95% confidence limits); assay type: functional
In short: (§1)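 Healthy male volunteers, medication-free for at least 10 days, gave blood into 3.8% sodium citrate. PRP was adjusted to 400000 platelets/µL with PPP, preincubated at 37 °C for 2 min, then given drug or vehicle for 2 min. Aggregation was triggered with submaximal U-46619 (1–3 µM) and read photometrically (Born).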

[4] = system: Cavia porcellus; test: The compound was tested in vivo for the inhibition of U-46619-induced bronchoconstriction in guinea pig, 1 hr after oral administration at a dose of 5 mg/Kg.; assay type: functional; conditions: PIG1, po
In short: (§2)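 Guinea pigs received drug suspended in 5% gum arabic orally 1 h before U-46619 challenge. The result is percent inhibition of bronchoconstriction versus control, tested with Dunnett's test.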

[5] = system: Rattus norvegicus; test: The compound was tested in vivo for the inhibition of U-46619-induced bronchoconstriction in rat, 1 hr after oral administration at a dose of 5 mg/Kg.; assay type: functional
In short: (§3)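 Male Sprague-Dawley rats received drug suspended in 5% gum arabic orally 1 h before U-46619 (30 µg/kg, iv). Bronchoconstriction was recorded by the Konzett-Rössler method and expressed as percent inhibition versus control, tested with Dunnett's test.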

[6] = system: Cavia porcellus; test: The compound was tested in vivo for the inhibition of U-46619-induced bronchoconstriction in guinea pig, 1 hr after oral administration at a dose of 1.25 mg/Kg.; assay type: functional; conditions: PIG1, po; in short: as §2
[7] = system: Thromboxane A2 receptor (Cavia porcellus); test: Inhibition of specific binding of [3H]U-46619 to TXA2/PGH2 receptor in guinea pig platelet membrane
[8] = system: Rattus norvegicus; test: The compound was tested in vivo for the inhibition of U-46619-induced bronchoconstriction in rat, 1 hr after oral administration at a dose of 1.25 mg/Kg.; assay type: functional; in short: as §3
[9] = system: Cavia porcellus; test: The compound was tested in vivo for the inhibition of U-46619-induced bronchoconstriction in guinea pig, 1 hr after oral administration at a dose of 0.31 mg/Kg.; assay type: functional; conditions: PIG1, po; in short: as §2
[10] = species: Oryctolagus cuniculus; test: Concentration required to reduced U-46619-induced contraction of the rabbit aorta by 50%.; assay type: functional
[11] = species: Homo sapiens; test: Concentration required to reduced U-46619-induced aggregation of human platelet by 50%.; assay type: functional; in short: as §1
[12] = species: Homo sapiens; test: Concentration required to reduced U-46619-induced aggregation of human platelet by 50%; assay type: functional; in short: as §1
[13] = species: Oryctolagus cuniculus; test: Concentration required to reduced U-46619-induced contraction of the rabbit aorta by 50%; assay type: functional
[14] = system: Cavia porcellus; test: Compound was tested in vivo for the inhibition of U-46619-induced bronchoconstriction in guinea pig, 1 hr after oral administration at a dose of 5 mg/Kg.; assay type: functional; conditions: PIG1, po, read-out: Inhibition; in short: as §2
[15] = system: Cavia porcellus; test: compound was tested in vivo for the inhibition of U-46619-induced bronchoconstriction in guinea pig, 1 hr after oral administration at a dose of 1.25 mg/Kg.; assay type: functional; conditions: PIG1, po; in short: as §2
[16] = system: Rattus norvegicus; test: Compound was tested in vivo for the inhibition of U-46619-induced bronchoconstriction in rat, 1 hr after oral administration at a dose of 5 mg/Kg.; assay type: functional; conditions: read-out: Inhibition; in short: as §3

IC50 [1]: 270 nM
IC50 [2]: 80 nM
IC50 [3]: 69 nM
IC50 [7]: 80 nM
SMILES: CC(=O)c1c(C)c(C)c(O)c(C(CCCCCC(=O)O)c2ccc(F)cc2)c1C (stereo unspecified)
inhibition in vivo at 5 mg/kg [4]: 76%
inhibition in vivo at 5 mg/kg [5]: 42%
inhibition in vivo at 1.25 mg/kg [6]: 22%

IC50 [7]: 840 nM
SMILES: Cc1c(C)c(Cl)c(C)c(C(CCCCCC(=O)O)c2ccc(F)cc2)c1O (stereo unspecified)

IC50 [1]: 27 nM
IC50 [2]: 13 nM
IC50 [3]: 78 nM
IC50 [7]: 13 nM
SMILES: Cc1c(C)c2c(c(C(CCCCCC(=O)O)c3ccc(F)cc3)c1O)CCC2=O (stereo unspecified)
inhibition in vivo at 1.25 mg/kg [8]: < 50%
inhibition in vivo at 5 mg/kg [4]: < 95%
inhibition in vivo at 5 mg/kg [5]: 78%
inhibition in vivo at 1.25 mg/kg [6]: 59%
inhibition in vivo at 0.31 mg/kg [9]: -3%

IC50 [7]: 200 nM
SMILES: Cc1c(C)c(Br)c(C)c(C(CCCCCC(=O)O)c2ccc(F)cc2)c1O (stereo unspecified)

IC50 [7]: 250 nM
SMILES: Cc1c(C)c(CCO)c(C)c(C(CCCCCC(=O)O)c2ccc(F)cc2)c1O (stereo unspecified)

IC50 [7]: 820 nM
SMILES: Cc1c(C)c(CO)c(C)c(C(CCCCCC(=O)O)c2ccccc2)c1O (stereo unspecified)

IC50 [2]: 4.4 nM
IC50 [10]: 10 nM
IC50 [11]: 310 nM
SMILES: Cc1c(C)c(C=O)c(C)c(C(CCCCCC(=O)O)c2ccc(F)cc2)c1O (stereo unspecified)
inhibition in vivo at 1.25 mg/kg [8]: < 54%
inhibition in vivo at 5 mg/kg [4]: 84%
inhibition in vivo at 5 mg/kg [5]: 68%
inhibition in vivo at 1.25 mg/kg [6]: < 67%
inhibition in vivo at 0.31 mg/kg [9]: 33%

IC50 [7]: 240 nM
SMILES: Cc1cc(C)c(O)c(C(CCCCCC(=O)O)c2ccc(F)cc2)c1C (stereo unspecified)

IC50 [7]: 190 nM
SMILES: CCCCC(=O)c1c(C)c(C)c(O)c(C(CCCCCC(=O)O)c2ccc(F)cc2)c1C (stereo unspecified)

Second part, the molecule before the results:

SMILES: Cc1c(C)c2c(c(C(CCCCCC(=O)O)c3ccc(F)cc3)c1O)CCC2 (stereo unspecified)
IC50 [7]: 160 nM

SMILES: COCc1c(C)c(C)c(O)c(C(CCCCCC(=O)O)c2ccc(F)cc2)c1C (stereo unspecified)
IC50 [7]: 340 nM

SMILES: Cc1c(O)c(C(CCCCCC(=O)O)c2ccc(F)cc2)c(C)c2c1CC(=O)C2 (stereo unspecified)
inhibition in vivo at 5 mg/kg [4]: < 42%
IC50 [7]: 79 nM

SMILES: Cc1cc(C)c(C(CCCCCC(=O)O)c2ccc(F)cc2)c(O)c1C (stereo unspecified)
IC50 [7]: 450 nM

SMILES: O=C(O)Cc1ccc(CCNS(=O)(=O)c2ccc(Cl)cc2)cc1 [DALTROBAN]
IC50 [10]: 120 nM
inhibition in vivo at 5 mg/kg [4]: < 84%
inhibition in vivo at 5 mg/kg [5]: < 73%
inhibition in vivo at 1.25 mg/kg [6]: 36%
IC50 [11]: 640 nM
IC50 [7]: 62 nM

SMILES: Cc1c(C)c(C(=O)O)c(C)c(C(CCCCCC(=O)O)c2ccc(F)cc2)c1O (stereo unspecified)
IC50 [7]: 3200 nM

SMILES: Cc1c(C)c(C=O)c(C)c(C(CCCCCC(=O)O)c2ccccc2)c1O (stereo unspecified)
IC50 [10]: 190 nM
inhibition in vivo at 5 mg/kg [4]: 30%
IC50 [11]: 1400 nM

SMILES: Cc1c(O)c(C(CCCCCC(=O)O)c2ccc(F)cc2)c(C)c2c1CCC2 (stereo unspecified)
IC50 [12]: 310 nM
IC50 [13]: 230 nM
inhibition in vivo at 5 mg/kg [14]: 76%
inhibition in vivo at 1.25 mg/kg [15]: 37%
inhibition in vivo at 5 mg/kg [16]: 48%
IC50 [7]: 49 nM

SMILES: Cc1c(C)c2c(c(C(CCCCCC(=O)O)c3ccc(F)cc3)c1O)CCCC2=O (stereo unspecified)
IC50 [7]: 76 nM

SMILES: CC(=O)c1c(C)c(C)c(C(CCCCCC(=O)O)c2ccc(F)cc2)c(O)c1C (stereo unspecified)
IC50 [7]: 250 nM

SMILES: Cc1c(C)c(C(CCCCCC(=O)O)c2ccc(F)cc2)c(O)c(C)c1CO (stereo unspecified)
IC50 [7]: 650 nM

SMILES: Cc1c(C)c(CO)c(C)c(C(CCCCCC(=O)O)c2ccc(F)cc2)c1O (stereo unspecified)
IC50 [1]: 32 nM
inhibition in vivo at 1.25 mg/kg [8]: < 40%
IC50 [3]: 79 nM
inhibition in vivo at 5 mg/kg [5]: < 65%
inhibition in vivo at 0.31 mg/kg [9]: 57%
IC50 [7]: 32 nM

SMILES: Cc1c(C)c(C)c(C(CCCCCC(=O)O)c2ccc(F)cc2)c(O)c1C (stereo unspecified)
IC50 [7]: 130 nM
